Source: ChEMBL document CHEMBL1781959, “Synthesis and in vitro antitumor activity of substituted quinazoline and quinoxaline derivatives: search for anticancer agent” (Eur J Med Chem, 2011)

Columns and labels:
K562 = experiment: Growth inhibition of human K562 cells after 48 hrs by SRB assay; format: functional; conditions: K562, 48 h
In short: (§1)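 NCI 60-panel five-dose assay at 0.01, 0.1, 1, 10 and 100 μM. Cells in RPMI 1640 with 5% FBS and 2 mM L-glutamine, preincubated 24 h, with time-zero plates TCA-fixed. Drug exposure 48 h at 37 °C. Read by SRB staining at 515 nm. GI50 is the concentration where [(Ti−Tz)/(C−Tz)]×100 = 50, taken from log concentration versus % growth curves.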

MOLT-4 [1] = experiment: Growth inhibition of human MOLT4 cells after 48 hrs by SRB assay; format: functional; conditions: MOLT-4, 48 h; in short: as §1
SR = experiment: Growth inhibition of human SR cells after 48 hrs by SRB assay; format: functional
In short: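 Leukemia suspension line in the NCI-60 screen, grown in RPMI 1640 with 5% FBS and 2 mM L-glutamine and preincubated for 24 h. Exposure was either a single 10^-5 M dose or five doses from 0.01 to 100 μM, for 48 h at 37 °C. Settled cells were fixed with 80% TCA (16% final), stained with SRB, and read at 515 nm. GI50 was derived from % growth against time-zero and untreated controls.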

HCT-116 = experiment: Growth inhibition of human HCT116 cells after 48 hrs by SRB assay; format: functional; conditions: HCT-116, 48 h; in short: as §1
SW-620 [2] = experiment: Growth inhibition of human SW620 cells after 48 hrs by SRB assay; format: functional; conditions: SW-620, 48 h
In short: (§2)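 NCI-60 panel cells grown in RPMI 1640 with 5% FBS and 2 mM L-glutamine, then seeded at 5000–40,000 cells/well by doubling time and preincubated for 24 h. Compound in DMSO was tested either at 10^-5 M alone or at 0.01–100 μM in five doses, for 48 h at 37 °C. Cells were fixed with cold TCA (10% final), stained with SRB, and read at 515 nm. GI50 was taken from % growth relative to time-zero and control wells.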

SF-539 [3] = experiment: Growth inhibition of human SF539 cells after 48 hrs by SRB assay; format: functional; conditions: SF-539, 48 h; in short: as §2
Malme-3M = experiment: Growth inhibition of human MALME-3M cells after 48 hrs by SRB assay; format: functional; in short: as §1
SK-MEL-2 [4] = experiment: Growth inhibition of human SK-MEL-2 cells after 48 hrs by SRB assay; format: functional; conditions: SK-MEL-2, 48 h; in short: as §2
SK-MEL-5 [5] = experiment: Growth inhibition of human SK-MEL-5 cells after 48 hrs by SRB assay; format: functional; conditions: SK-MEL-5, 48 h; in short: as §2
IGROV-1 = experiment: Growth inhibition of human IGROV1 cells after 48 hrs by SRB assay; format: functional; conditions: IGROV-1, 48 h; in short: as §1
OVCAR-3 = experiment: Growth inhibition of human OVCAR3 cells after 48 hrs by SRB assay; format: functional; conditions: OVCAR-3, 48 h; in short: as §1
OVCAR-5 [6] = experiment: Growth inhibition of human OVCAR5 cells after 48 hrs by SRB assay; format: functional; conditions: OVCAR-5, 48 h; in short: as §1
SK-OV-3 = experiment: Growth inhibition of human SKOV3 cells after 48 hrs by SRB assay; format: functional; conditions: SK-OV-3, 48 h; in short: as §2
PC-3 = experiment: Growth inhibition of human PC3 cells after 48 hrs by SRB assay; format: functional; conditions: PC-3, 48 h; in short: as §1
MCF7 = experiment: Growth inhibition of human MCF7 cells after 48 hrs by SRB assay; format: functional; conditions: MCF7, 48 h; in short: as §1
NCI-H322M = experiment: Cytotoxicity against human NCI-H322M cells after 48 hrs by SRB assay; format: cell-based
In short: (§3)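 NCI-60 five-dose screen in RPMI 1640 with 5% FBS and 2 mM L-glutamine; 5000–40,000 cells/well, 24 h pre-incubation. DMSO stocks diluted to 0.01, 0.1, 1, 10 and 100 μM final; 48 h at 37 °C, 5% CO2. Fixed with TCA (10% final adherent, 16% suspension), stained with 0.4% SRB, A515. GI50, TGI and LC50 taken from time-zero, control and test absorbances.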

MOLT-4 [7] = experiment: Cytotoxicity against human MOLT4 cells after 48 hrs by SRB assay; format: cell-based; conditions: molt-4, 48 h; in short: as §3
COLO 205 = experiment: Cytotoxicity against human COLO205 cells after 48 hrs by SRB assay; format: cell-based; conditions: colo 205, 48 h; in short: as §3
SW-620 [8] = experiment: Cytotoxicity against human SW620 cells after 48 hrs by SRB assay; format: cell-based; conditions: sw-620, 48 h
In short: (§4)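 NCI-60 five-dose screen. Cells grown in RPMI 1640 with 5% FBS and 2 mM L-glutamine and pre-incubated 24 h; a time-zero plate is TCA-fixed. Drug added at 0.01, 0.1, 1, 10 and 100 µM (DMSO stock) for 48 h at 37 °C, 5% CO2. Fixed with cold TCA (10% final for adherent, 16% for suspension cells), stained with 0.4% SRB, A515. GI50, TGI and LC50 taken from dose-response curves.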

SF-268 = experiment: Cytotoxicity against human SF268 cells after 48 hrs by SRB assay; format: cell-based; conditions: sf-268, 48 h; in short: as §3
SF-539 [9] = experiment: Cytotoxicity against human SF539 cells after 48 hrs by SRB assay; format: cell-based; conditions: sf-539, 48 h; in short: as §3
LOX IMVI = experiment: Cytotoxicity against human LOXIMVI cells after 48 hrs by SRB assay; format: cell-based; in short: as §3
SK-MEL-2 [10] = experiment: Cytotoxicity against human SK-MEL-2 cells after 48 hrs by SRB assay; format: cell-based; conditions: sk-mel-2, 48 h; in short: as §3
SK-MEL-5 [11] = experiment: Cytotoxicity against human SK-MEL-5 cells after 48 hrs by SRB assay; format: cell-based; conditions: sk-mel-5, 48 h; in short: as §3
UACC-62 = experiment: Cytotoxicity against human UACC62 cells after 48 hrs by SRB assay; format: cell-based; conditions: uacc-62, 48 h; in short: as §4
OVCAR-5 [12] = experiment: Cytotoxicity against human OVCAR5 cells after 48 hrs by SRB assay; format: cell-based; conditions: ovcar-5, 48 h; in short: as §3
786-0 = experiment: Cytotoxicity against human 786-0 cells after 48 hrs by SRB assay; format: cell-based; conditions: 786-0, 48 h; in short: as §3
ACHN = experiment: Cytotoxicity against human ACHN cells after 48 hrs by SRB assay; format: cell-based; in short: as §3
SN12C = experiment: Cytotoxicity against human SN12C cells after 48 hrs by SRB assay; format: cell-based; in short: as §3
TK-10 = experiment: Cytotoxicity against human TK10 cells after 48 hrs by SRB assay; format: cell-based; conditions: tk-10, 48 h; in short: as §4
UO-31 = experiment: Cytotoxicity against human UO31 cells after 48 hrs by SRB assay; format: cell-based; conditions: uo-31, 48 h; in short: as §4

## O=c1c2ccccc2nc(-c2ccco2)n1/N=C/c1ccccc1Cl
K562
  GI50: > 100 µM
  TGI: > 100 µM
MOLT-4 [1]
  GI50: > 100 µM
  TGI: > 100 µM
SR
  GI50: > 100 µM
  TGI: > 100 µM
HCT-116
  GI50: 3.32 µM
  TGI: 23.6 µM
SW-620 [2]
  GI50: 4.68 µM
  TGI: 12.7 µM
SF-539 [3]
  GI50: 3.28 µM
  TGI: 21.2 µM
Malme-3M
  GI50: 7.23 µM
  TGI: > 100 µM
SK-MEL-2 [4]
  GI50: 6.86 µM
  TGI: > 100 µM
SK-MEL-5 [5]
  GI50: 5.56 µM
  TGI: 31.8 µM
IGROV-1
  GI50: 6.12 µM
  TGI: > 100 µM
OVCAR-3
  GI50: 4.12 µM
  TGI: 6.87 µM
OVCAR-5 [6]
  GI50: 5.12 µM
  TGI: > 100 µM
SK-OV-3
  GI50: 3.68 µM
  TGI: 14.8 µM
PC-3
  GI50: 8.23 µM
  TGI: > 100 µM
MCF7
  GI50: 5.29 µM
  TGI: > 100 µM
NCI-H322M
  LC50: > 100 µM
MOLT-4 [7]
  LC50: > 100 µM
COLO 205
  LC50: > 100 µM
SW-620 [8]
  LC50: > 100 µM
SF-268
  LC50: > 100 µM
SF-539 [9]
  LC50: > 100 µM
LOX IMVI
  LC50: > 100 µM
SK-MEL-2 [10]
  LC50: > 100 µM
SK-MEL-5 [11]
  LC50: > 100 µM
UACC-62
  LC50: > 100 µM
OVCAR-5 [12]
  LC50: > 100 µM
786-0
  LC50: > 100 µM
ACHN
  LC50: > 100 µM
SN12C
  LC50: > 100 µM
TK-10
  LC50: > 100 µM
UO-31
  LC50: > 100 µM
